This is a sample that favours compounds with a hit; in the whole collection about 2.8% have one here.
HCT116 bCat-KO – beta-catenin-lacking colon tumor cell growth suppression | HCT116 beta-catenin knockout viability, CellTiter-Glo, 60 h; active compounds read low | viability, % at 10 µM | 140,000 compounds, 1.5% hits | AID 818;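 active means viability at or under a set limit, the compound median less 4 SD, cut at about 6% in these data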;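 further: 0% = Hyamine 1622 control at 20 µM and 100% = untreated cell control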
Yeast growth inh – reduces growth of yeast BB579 in restrictive medium; S. cerevisiae BB579 growth, OD615, 48 h; inhibition, % at 10 µM; 140,000 compounds, 0.51% hits; AID 804;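 active means inhibition above a set limit, 3 SD over the mean compound inhibition, cut at about 44% in these data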
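Detection: OD615 turbidity measurement; Material: Saccharomyces cerevisiae DeaD strain BB579, replicative lifespan model yeast; Timing: 48 h exposure, 30 °C; Doses: single 10 µM dose; Medium: CSMM-D restrictive synthetic medium containing dextrose (glucose); Controls: amphotericin B at 10 µg/mL as positive control.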
Yeast life ext – extends the lifespan of yeast; inhibition of the nicotinamide effect, % at 10 µM; 130,000 compounds, 0.68% hits; S. cerevisiae growth with nicotinamide, OD615; deaD strain in restrictive glucose medium;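 active means inhibition above a set limit, placed 3 SD over the median of all compounds, cut at about 26% in these data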;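 further: 0% = nicotinamide-treated wells and 100% = cells grown without nicotinamide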
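Material: Modified budding yeast, DeaD strain | Medium: Restrictive glucose medium | Probe or stimulus: 1.5 mM nicotinamide | Dosing: Single dose 10 µM compound, 0.25% DMSO | Times: 48 h at 30 °C | Technique: OD615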
SDO1 yeast rescue – restores growth of sdo1-depleted yeast | S. cerevisiae sdo1-depleted JHY4D growth rescue, OD600 30 h; active compounds read high; pdr5 snq2 efflux-pump mutant strain | z-score at 10 µM | 140,000 compounds, 0.21% hits;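 active means z-score above 3 at both the 24 hr and the 30 hr optical density reads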;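 further: z-score against mean and SD of all compound wells on the same plate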
HCT116 PTEN-null – growth suppressors of cells with PTEN tumor suppressor deletion; HCT116 PTEN-null viability, CellTiter-Glo, 60 h; active compounds read low; viability, % at 10 µM; 140,000 compounds, 1.2% hits; AID 827;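 active means viability at or below a set limit, 4 SD under the median of all tested compounds, cut at about 3.7% in these data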;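 further: PTEN knockout HCT116 line with beta catenin targeted HCT116 as companion control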
* hit, by the source's call.

SMILES	HCT116 bCat-KO	Yeast growth inh	Yeast life ext	SDO1 yeast rescue	HCT116 PTEN-null
Cc1cccc(OCC(O)Cn2c(=N)n(CCN3CCCCC3)c3ccccc32)c1 (stereo not drawn)	1.9*	-27.1	-10.0	0.25	1.5*
C/C(=N\NC(=O)C1COc2ccccc2O1)c1ccccn1 (stereo not drawn)	5.0*	2.2	12.7	-1.8	5.2
Cc1ccc(S(=O)(=O)N(C)Cc2ccc(C(=O)N/N=C3\CC(=O)CC(C)(C)C3)cc2)cc1	91.4	-46.1	2.3	0.13	97.4
O=C(NNC(=S)NC(=O)c1cccnc1)c1ccc(Cl)cc1	94.1	-18.5	43.1	0.89	99.6
Cc1cc(C(=O)CN2C(=O)NC(C)(CC(C)C)C2=O)c(C)n1-c1ccc2c(c1)OCO2 (stereo not drawn)	86.1	-20.6	64.5*	-0.63	85.2
Cc1ccc2nc(-c3ccc(NS(C)(=O)=O)cc3)cc(-c3ccccc3)c2c1	85.6	90.4*	-29.7	-1.65	81.3
Cc1ccc(Cl)cc1N1CCN(C(=O)c2cn(C)c(=O)c3c2c2ccccc2n3C)CC1	1.4*	-34.9	-13.1	-1.94	1.3*
Cc1cccc(N2C(=O)C(Oc3ccc(Cl)cc3Cl)C2C=O)c1C (stereo not drawn)	5.2*	-27.2	50.6*	-1.73	4.5
CCc1cccc(C)c1NC(=O)COC(=O)c1c2c(nc3ccccc13)/C(=C\c1cccs1)CCC2	71.1	-41.7	4.0	0.18	69.2
CCN1/C(=C/C=C/C=C/c2sc3ccccc3[n+]2CC)Sc2ccccc21	1.2*	83.7*	14.4	0.54	1.7*
CCSc1nc(-c2ccccc2)nc(C(Cl)Cl)n1	4.2*	-36.7	-0.9	-0.74	2.0*
CCOC(=O)COc1ccc(/C=C/[N+](=O)[O-])c(OCC(=O)OCC)c1	4.0*	-7.8	16.4	-0.57	1.9*
Cc1ccc(Nc2nc(N)c([N+](=O)[O-])c(NCc3ccco3)n2)cc1C	37.8	-46.9	-4.9	-1.16	38.2
COc1ccc(CCn2c(C)cc3c(c2=O)C(c2ccc4c(c2)OCO4)C(C#N)=C(N)O3)cc1OC (stereo not drawn)	66.8	-44.9	13.5	0.59	68.3
CN1CCN(c2ccc(S(=O)(=O)N3CCCCC3)cc2NC(=O)c2ccc3ccccc3c2)CC1	2.3*	-20.8	-1.5	-0.72	1.4*
O=C1C(c2ccncc2)N(CCC2=CCCCC2)C(=O)CN1C1CCCCC1 (stereo not drawn)	97.1	-24.3	-0.5	0.22	92.2
Cc1sc2nc(COC(=O)CNC(=O)c3ccc(C(C)(C)C)cc3)[nH]c(=O)c2c1C	98.7	-15.0	2.8	0.61	96.6
CN(C)CCNC(=O)/C(=C/c1ccc(-c2ccc(Cl)cc2)o1)NC(=O)c1ccccc1	0.9*	8.2	-10.0	0.91	0.8*
O=C(Nc1cc2nn(-c3ccccc3)nc2cc1Cl)c1ccco1	1.7*	-75.6	-14.1	-0.46	3.4*
CCOC(=O)c1sc(N)c(C#N)c1COC(=O)CNC(=O)c1ccccc1	89.1	-1.0	-5.3	0.57	102.0
CCOC(=O)COc1ccc2ccccc2c1/C=C/[N+](=O)[O-]	3.3*	-8.7	39.0*	-1.02	2.6*
CCOc1ccccc1N1CCN(C(=O)c2ccc3[nH]c4c(c3c2)CCCC4)CC1	76.8	-20.1	3.7	-0.58	74.9
COc1ccc(C(=O)/C=C/N2CCCCC2)cc1OC	86.1	53.1*	-5.7	0.04	92.1
CCCCC(=Nc1ccc(N)cc1)C1=C(O)C(C(=O)OC)C(C)(C)CC1=O (stereo not drawn)	95.4	-62.5	72.3*	-0.6	106.2
CCCCn1[nH]c(-c2ccccc2)cc1=O	90.5	-22.5	31.6*	-0.8	101.0
SMILES	HCT116 bCat-KO	Yeast growth inh	Yeast life ext	SDO1 yeast rescue	HCT116 PTEN-null
CCCC1=C([O-])C2N=CC=CC2=[N+](c2ccccn2)C1=O (stereo not drawn)	104.1	8.5	-2.3	1.25	106.8
CC(C)c1nnc(NC(=O)c2c(O)c3cccc4c3n(c2=O)CCC4)s1	42.4	-32.8	40.5*	-2.75	33.7
COc1ccc(CC(=O)Nc2ccc(-c3noc(-c4cc(OC)c(OC)c(OC)c4)n3)cc2)cc1	72.3	-37.3	-3.1	-2.41	64.8
Cc1ccc(-c2nn(-c3ccccc3)cc2CSC(=N)N)cc1	1.1*	-27.7	-31.8	-0.55	1.0*
O=C(NNC(=S)NC(=O)C12CC3CC(CC(C3)C1)C2)c1ccncc1	16.6	74.3*	-3.5	-2.77	16.4
Cc1nc(N2CCN(C(=O)c3ccc(Cl)cc3)CC2)c(C#N)c2c1COC(C)(C)C2	65.8	-43.2	-23.5	-0.31	70.2
COc1ccc(N(C(=O)COc2ccc(C)cc2)S(=O)(=O)c2ccc(C)cc2)cc1	89.5	-32.6	3.9	-0.72	94.0
CC1=C(C(=O)OC2CCCC2)C(c2ccc(C)o2)C2=C(CC(c3cccs3)CC2=O)N1 (stereo not drawn)	72.6	-31.8	9.9	-1.56	73.4
Cc1c(Cl)cccc1-n1nnnc1-c1cccs1	91.2	-7.4	-4.5	-1.21	85.8
COc1ccc(/C=C2\CCCC3C2=NN(C(=O)c2ccco2)C3c2ccc(OC)c(OC)c2)cc1OC (stereo not drawn)	5.6*	-19.6	-5.1	-1.79	2.5*
Cc1ccc(-c2csc3ncnc(SCC(=O)Nc4nnc(C)s4)c23)cc1	86.3	-81.5	-11.2	0.59	101.6
Cc1ccc(-c2csc3ncnc(Sc4nnc(CN5CCCCCC5=O)o4)c23)cc1	1.9*	-24.6	-1.3	-1.81	1.7*
COC(=O)c1ccc(SCc2cnc(Cl)s2)cc1	95.3	-20.7	-24.8	-0.4	95.9
COc1ccc(C(=O)Nc2cc(C)c3c(=O)oc4ccccc4c3n2)cc1	98.2	-18.0	-4.0	-1.81	106.7
COc1ccc(CN2CCN(CC(O)Cn3c4ccccc4c4ccccc43)CC2)cc1 (stereo not drawn)	16.0	-7.2	5.2	-2.42	13.9
COc1ccc(NC(=O)c2sc(Cl)nc2-c2ccccc2)cc1	24.2	-14.4	-3.3	-0.63	23.3
CC1=CC(C)(C)Nc2ccc(OC(=O)CN3C(=O)c4ccccc4C3=O)cc21	1.4*	-22.6	-1.2	-0.14	1.5*
Cn1cccc1Cc1nnc(SCC(=O)Nc2ccc3c(c2)OCCO3)n1CCc1ccccc1	76.3	4.9	-13.5	-1.01	72.1
CN1CCN(C(=O)CCc2nc3ccccc3n2-c2ccccc2)CC1	94.5	-26.4	3.9	1.63	95.8
CN(C)CCCNS(=O)(=O)c1ccc(N2CCC(c3ccc(Cl)cc3)=N2)cc1	1.2*	6.7	-11.4	-2.22	1.1*
COC(=O)c1cc(NC(=O)Nc2cccc(Cl)c2)ccc1Cl	3.8*	-11.7	-16.3	-1.67	3.4*
COc1ccc(-c2nc3ccccc3[nH]2)cc1	46.9	-4.3	-14.4	-0.46	46.5
CC1CCN(S(=O)(=O)c2ccc3c(c2)C(=NO)c2cc(S(=O)(=O)N4CCC(C)CC4)ccc2-3)CC1	0.8*	-26.7	-20.5	-0.57	1.2*
c1ccc(CN2CCN(c3ncnc4c3[nH]c3ccccc34)CC2)cc1	3.9*	-38.6	-21.2	-1.18	8.0
